Results of several laboratories.
Each line is one published result; the experiments were not run side by side.
BTK: Tyrosine-protein kinase BTK (BTK, Homo sapiens, UniProt Q06187)
BTK R28H: Tyrosine-protein kinase BTK (BTK, Homo sapiens, UniProt Q06187, R28H)

SMILES	target	effect on	action	method	tested at	endpoint	value
COc1cc2c(N3CCN(C(=O)Nc4ccc(OC(C)C)cc4)CC3)ncnc2cc1OCCCN1CCCCC1	BTK	cell-free assay	–	–	0.5 µM	remaining signal	102%
FC(F)(F)c1ccc2c(c1)nc(-c1cccnc1)n2C1CC1	BTK	cell-free assay	–	competition with immobilised ligand	1 µM	remaining binding	93%
Nc1nc(NC2CCCCC2)sc1C(=O)c1ccccc1	BTK	enzyme activity	inhibitor	–	10 µM	remaining activity	75%
Cc1ccc(NC(=O)c2ccc(C)c(C(F)(F)F)c2)cc1C#Cc1nn(C2CCC(O)CC2)c2ncnc(N)c12 (stereo not drawn)	BTK R28H	cell-free assay	–	–	10 µM	remaining signal	71%
FC(F)c1nc2ccccc2n1-c1nc(N2CCOCC2)nc(N2CCOCC2)n1	BTK	enzyme activity	inhibitor	–	10 µM	remaining activity	98%
CC(C)(C)c1nc2c(s1)c1nc(N)ncc1c1ccc(NS(=O)(=O)c3c(F)cccc3F)c(F)c12	BTK	enzyme activity	inhibitor	radiometric	1 µM	remaining activity	75%
CC(C)(C=C(C#N)C(=O)N1CCC[C@H]1Cn1nc(-c2ccc(Oc3ccccc3)cc2F)c2c(N)ncnc21)N1CCOCC1	BTK	enzyme activity	inhibitor	–	–	kinact	0.0048 s⁻¹
Cc1ccc(C(=O)NCc2ccsc2)cc1C#Cc1cn(C(C)C)c2ncnc(N)c12	BTK	enzyme activity	inhibitor	–	1 µM	activity vs control	73%
COc1ccc(COc2ccc(Cc3cnc(N)nc3N)cc2OC)cc1	BTK	cell-free assay	–	–	0.5 µM	remaining signal	104%
Cc1sc(C(=O)NC2COC2)cc1-n1cc(NC(=O)Nc2c(F)cccc2Cl)cn1	BTK	enzyme activity	inhibitor	–	10 µM	remaining activity	87.6%
C[C@@H]1CN(c2cc(-c3n[nH]c4ccc(OC5(C)CC5)cc34)ncn2)C[C@H](C)O1	BTK	cell-free assay	–	competition with immobilised ligand	0.1 µM	remaining binding	73%
COc1cc(Nc2cnc(C#N)c(O[C@H](C)CN(C)C)n2)ncc1-c1cnn(C)c1	BTK	enzyme activity	inhibitor	radiometric	1 µM	remaining activity	88%
N#CC1(c2ccccn2)CCN(Cc2cc(C(=O)N3CCCC3)c(=O)n3ccccc23)CC1	BTK	cell-free assay	–	competition with immobilised ligand	1 µM	remaining binding	100%
Nc1ncnc2occ(-c3ccc(NC(=O)Nc4cc(C(F)(F)F)ccc4F)cc3)c12	BTK	cell-free assay	–	–	20 µM	remaining signal	26%
O=C(NCc1ncc(C(F)(F)F)cc1Cl)c1ccc2c(c1)C1(CCS(=O)(=O)CC1)[C@@H](C1CC1)N2S(=O)(=O)c1ccc(F)cc1	BTK	cell-free assay	–	competition with immobilised ligand	1 µM	remaining binding	73%
COc1ccc(F)cc1C(=O)NCc1ccc(-c2nn([C@@H](C)C(F)(F)F)c(N)c2C(N)=O)cc1	BTK	binding	–	SPR	–	kon	82000 M⁻¹ s⁻¹
Cc1cc(NC(=O)c2cccc(S(F)(F)(F)(F)F)c2)cc(-n2ccn3nc(-c4cccnc4)cc23)c1	BTK	cell-free assay	–	competition with immobilised ligand	1 µM	remaining binding	83.8%
Cc1cc(NC(=O)c2cccc3cc(-c4cccc5[nH]nc(N)c45)ccc23)ccc1F	BTK R28H	enzyme activity	inhibitor	–	0.1 µM	activity vs control	84%
Cc1cnc(NC2CCOCC2)nc1-n1cnc(C(=O)NC(CN)c2cc(F)cc(Cl)c2)c1 (stereo not drawn)	BTK R28H	enzyme activity	inhibitor	radiometric	1 µM	remaining activity	99%
CC(C)(C)C(=O)c1sc(NC2CCCCC2)nc1N	BTK	enzyme activity	inhibitor	–	10 µM	remaining activity	79%
CCC(=N\O)/C(C)=C/c1ccc(F)cc1	BTK	cell-free assay	–	competition with immobilised ligand	1 µM	remaining binding	78%
O=C1Nc2ccc(Cl)cc2C1=Cc1cc(Cl)c(O)c(Cl)c1	BTK	cell-free assay	–	–	0.5 µM	remaining signal	92.1%
NC(=O)[C@H]1CCN(c2ncnc(N)c2F)C[C@@H]1N1CCC[C@@H](Nc2cc(Cl)cc(C(F)(F)F)c2)C1=O	Tyrosine-protein kinase BTK (BTK, Homo sapiens, UniProt Q06187, C481S)	binding in cells	–	–	–	residence time	16 min
COc1ccc2c(c1)O[C@@H](c1ccc(OC)c(OC)c1)C[C@H]2NC(=O)C1(c2ccc3c(c2)OC(F)(F)O3)CC1	BTK	cell-free assay	–	competition with immobilised ligand	1 µM	remaining binding	81%
c1nc2c(Nc3ccc4c(c3)OCCO4)nc(Nc3ccc4c(c3)OCCO4)nc2[nH]1	BTK	enzyme activity	inhibitor	–	10 µM	activity vs control	0.65%
CNCc1ccccc1-c1csc([C@H](C)Nc2nc(C)nc3cc(OC)c(OC)cc23)c1	BTK	cell-free assay	–	competition with immobilised ligand	1 µM	remaining binding	89%
C=CC(=O)N1CCC[C@@H]1Cn1nc(-c2ccc(Oc3ccccc3)cc2F)c2c(N)ncnc21	BTK	enzyme activity	inhibitor	–	–	kinact	0.0034 s⁻¹
